STEP block: STEP (human) phosphatase inhibition; P54829; inhibition, % at 20 µM; recombinant STEP, OMFP fluorogenic substrate, fluorescence; 0.25% of 360,000 active;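 active = inhibition at 20 µM, scaled per plate between control wells, above about 37%, limit read from the data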
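Measure: Control-normalized % inhibition with plate pattern correction | Test system: STEP phosphatase, cell-free reaction | Medium: pH 6.0 Bis-Tris with DTT and Tween 20 | Technique: Fluorescence, 480/540 nm | Times: Reaction 20 min, ambient temperature | Doses: Single compound dose of 20 µM, 1% DMSO final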
SUMO1-SIM PPI: SUMO1-SIM interaction modulation. P63165. SUMO1 binding to a labelled peptide, TR-FRET, 1 h. inhibition, % at 20 µM. 0.33% of 360,000 active; in the data active = inhibition above about 37%
Scp1 inh: Scp-1 (human) phosphatase inhibition. 0.88% of 340,000 active. Q9GZU7. Recombinant Scp1, phosphopeptide, malachite green phosphate absorbance. inhibition, % at 20 µM;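 active = inhibition above about 50% at 20 µM, limit read from the data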
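Material – SCP-1 phosphatase catalytic domain, residues 76-261 · Buffer or medium – Acidic Tris acetate buffer with magnesium and detergent · Also added – Phospho 17-mer peptide substrate · Compound – single 20 µM dose, 1% DMSO · Times – 45 min room-temperature reaction, 5 min colour, 30 min stabiliser · Technique – Phosphate-binding colour reagent, absorbance read at 630 nm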
DNMT1 block: inhibitors of human DNMT1 | P26358 | DNMT1 molecular beacon, Hinp1I cleavage, fluorescence | inhibition (reported as % activation of signal), % at 10 µM | 0.83% of 360,000 active; in the data active = inhibition above about 50%
Target sequence (P26358 504-1616 limits assumed): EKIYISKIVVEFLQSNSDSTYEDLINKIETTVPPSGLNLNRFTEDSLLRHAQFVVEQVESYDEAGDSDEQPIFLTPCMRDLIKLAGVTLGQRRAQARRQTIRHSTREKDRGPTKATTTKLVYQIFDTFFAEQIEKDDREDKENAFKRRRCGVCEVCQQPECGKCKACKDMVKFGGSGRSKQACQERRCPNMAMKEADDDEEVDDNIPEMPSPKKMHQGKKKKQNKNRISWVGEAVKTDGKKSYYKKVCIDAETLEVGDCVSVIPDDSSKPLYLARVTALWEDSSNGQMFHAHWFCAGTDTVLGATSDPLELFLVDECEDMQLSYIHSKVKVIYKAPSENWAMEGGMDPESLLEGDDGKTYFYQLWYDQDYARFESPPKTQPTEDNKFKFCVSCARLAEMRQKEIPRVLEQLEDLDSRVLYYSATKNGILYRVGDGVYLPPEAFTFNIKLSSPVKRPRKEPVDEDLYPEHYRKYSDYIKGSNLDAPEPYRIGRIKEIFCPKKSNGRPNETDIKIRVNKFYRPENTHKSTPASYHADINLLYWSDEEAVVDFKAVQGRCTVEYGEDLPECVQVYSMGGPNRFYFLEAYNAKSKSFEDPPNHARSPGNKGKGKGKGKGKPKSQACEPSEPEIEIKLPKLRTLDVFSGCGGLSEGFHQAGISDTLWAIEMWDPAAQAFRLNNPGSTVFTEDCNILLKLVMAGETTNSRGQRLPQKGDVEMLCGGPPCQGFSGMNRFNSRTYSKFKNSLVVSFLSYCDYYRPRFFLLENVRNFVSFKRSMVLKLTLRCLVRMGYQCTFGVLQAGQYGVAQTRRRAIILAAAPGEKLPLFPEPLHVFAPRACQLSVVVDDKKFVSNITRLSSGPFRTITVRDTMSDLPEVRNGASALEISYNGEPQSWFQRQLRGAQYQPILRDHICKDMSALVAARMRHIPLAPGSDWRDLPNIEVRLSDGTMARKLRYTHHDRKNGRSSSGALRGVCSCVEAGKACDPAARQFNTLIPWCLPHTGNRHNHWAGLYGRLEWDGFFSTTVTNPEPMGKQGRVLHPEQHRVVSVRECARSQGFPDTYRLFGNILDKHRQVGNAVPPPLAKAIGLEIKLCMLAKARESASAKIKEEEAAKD
LMPTP block: blocks human LMPTP phosphatase; recombinant LMPTP-A, OMFP fluorogenic substrate, fluorescence intensity; P24666; 0.22% of 360,000 active; inhibition, % at 20 µM;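 active = compounds that cut the enzyme signal by at least half of the control window in the single-dose screen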
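Assay system: LMPTP-A phosphatase enzyme | Input: 0.625 nM enzyme | Also added: Fluorogenic phosphatase substrate OMFP at 400 µM final | Compound dosing: One test concentration per compound, 20 µM, with 3% DMSO overall | Schedule: 50 min enzyme reaction at room temperature, protected from light | Signal: Fluorescence intensity | Benchmarks: no-enzyme and uninhibited controls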
DNMT1 inh conf: confirmation of human DNMT1 inhibitors; shares compounds with DNMT1 block; DNMT1 molecular beacon HinP1I cleavage, fluorescence; 8% of 2,300 active; AID 602385; inhibition, % at 10 µM;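 active = average inhibition of at least 30% in the single-concentration confirmation test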
DNMT1 interf: counter-screen for DNMT1 inhibitors: spectral interference | 1% of 2,300 active | activation (fluorescence interference), % at 10 µM | DNMT1 molecular beacon spectral interference counterscreen, fluorescence 485/520 | shares compounds with DNMT1 block;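 active = activation of at least 30% at 10 µM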;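 also: DNMT1 catalytic domain with a HinP1I cleavage step and a FAM/dabcyl DNA beacon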
Each line names hits and unclear results; the compound was inactive in the other large screens (follow-up assays come after a bar, where shown); ! = a repeat was not active. Only some compounds are listed: those with a hit (about 1.7% of all), similar ones and a draw of the others.

Fc1ccccc1CN1CCC(Cc2ccccc2)CC1	DNMT1 block 70.5 | DNMT1 inh conf inactive | DNMT1 interf inactive
NCCCC[C@@H]1NC(=O)c2cc([N+](=O)[O-])cc(F)c2NCCCC[C@@H](C(N)=O)NC(=O)CNC1=O	DNMT1 block 104 | DNMT1 inh conf inactive | DNMT1 interf inactive
CCOCCCNC(=O)C1CCN(S(=O)(=O)N2CCCC2)CC1	DNMT1 block 72 | DNMT1 inh conf inactive | DNMT1 interf inactive
COc1ccc(/C=N/NC(=O)c2cccc([N+](=O)[O-])c2)c2ccccc12	DNMT1 block 51 | DNMT1 inh conf inactive | DNMT1 interf inactive
C=CCSC1=N/C(=C\c2cc(OC)c3c(c2)OCO3)C(=O)S1	DNMT1 block 73.7 | DNMT1 inh conf inactive | DNMT1 interf inactive
CCNc1nc(NCC)n2c(SCC(=O)Nc3ccc(C)c(C)c3)nnc2n1	none
O=C(c1ccc(Cl)cc1)C1CCN(C(=O)c2ccccc2)CC1	DNMT1 block 89 | DNMT1 inh conf inactive | DNMT1 interf inactive
Cc1nc2nc(-c3ccccc3)cc(=O)n2[nH]1	none
O=C(Nc1ccncc1)c1sc2ccccc2c1Cl	none
CC1(C(=O)NS(=O)(=O)c2cccc(C#N)c2)CCN1C(=O)c1ccccc1 (stereo unspecified)	none (no result: Scp1 inh)
CC(NC(=O)c1ccco1)C(=O)NC(C)c1cc(F)c(Cl)cc1Cl (stereo unspecified)	none
CC1(C)C[C@H](O)[C@]2(CO)[C@H](O)C[C@]3(C)C(=CCC4[C@@]5(C)CC[C@H](O)C(C)(C)C5CC[C@]43C)[C@@H]2C1 (stereo partly specified)	DNMT1 block 71 | DNMT1 inh conf inactive | DNMT1 interf inactive
N#Cc1ccccc1/C=N/Nc1nc(-c2ccccc2)c2cc(Br)ccc2n1	DNMT1 block 73 | DNMT1 inh conf inactive | DNMT1 interf inactive
COc1ccc(Cc2nc3ccc(C(=O)NCCSC)cc3o2)cc1	DNMT1 block 54.8 | DNMT1 inh conf inactive | DNMT1 interf inactive
C/C(=N\Nc1ccc(F)cc1F)c1ccc(Br)s1	none
Cc1cccc(C)c1N1C(=O)c2ccccc2NC(=O)C1C(=O)Nc1ccc2c(c1)OCCO2 (stereo unspecified)	none (no result: STEP block, Scp1 inh, DNMT1 block)
COCc1cc(=O)n2[nH]c(-c3ccsc3-n3c(C)ccc3C)cc2n1	SUMO1-SIM PPI 44.9, DNMT1 block 68.3 | DNMT1 inh conf inactive | DNMT1 interf inactive
NC(=O)Cn1c(=O)n(Cc2ccco2)c(=O)c2c3c(sc21)CCCCC3	Scp1 inh 71, DNMT1 block 83 | DNMT1 inh conf inactive | DNMT1 interf inactive
CCN(CC)c1ccc2cc(C=O)c(=O)oc2c1	DNMT1 block 71 | DNMT1 inh conf 39 | DNMT1 interf 59
O=C(C[C@H]1CC[C@H]2[C@@H](COC[C@@H](O)CN2C(=O)c2cnccn2)O1)NCc1ccc(Oc2ccccc2)cc1	none (no result: STEP block, Scp1 inh, DNMT1 block)
Cc1ccc(NC(=O)COC(=O)Cn2c(C)csc2=O)c([N+](=O)[O-])c1	DNMT1 block 51 | DNMT1 inh conf inactive | DNMT1 interf inactive
COC(=O)/C=c1/sc2nc3ccccc3n2c1=O	none
O=C(O)c1cc2ccccc2cn1	none
CCN(CCO)C(=O)c1ccc2nc(Cc3ccc(OC)cc3)oc2c1	none
CC(Sc1nc2ccc(C(=O)c3ccccc3)cc2[nH]1)C(=O)O (stereo unspecified)	DNMT1 block 81.3 | DNMT1 inh conf inactive | DNMT1 interf inactive
O=C(/C=C/c1ccc([N+](=O)[O-])cc1)/C=C/c1ccco1	DNMT1 block 91 (no result: Scp1 inh) | DNMT1 inh conf inactive | DNMT1 interf inactive
COC(=O)[C@@]12C[C@@H](CC(=O)NCC34CC5CC(CC(C5)C3)C4)C(=O)N(Cc3ccc4c(c3)OCO4)C1=CCC(C)(C)C2	none (no result: STEP block, Scp1 inh, DNMT1 block)
O=C(N/N=C/c1ccc(OC(=O)c2ccc(Br)cc2)cc1)c1ccncc1	DNMT1 block 57 | DNMT1 inh conf inactive | DNMT1 interf inactive
CC(C)C(NC(=O)c1ccc2c(c1)OCO2)C(=O)N/N=C/c1cccs1 (stereo unspecified)	DNMT1 block 59.8 | DNMT1 inh conf inactive | DNMT1 interf inactive
CCOC(=O)c1c(S(=O)(=O)NCC(=O)Nc2ccc(F)cc2F)c(C)n(C)c1C	none
COc1ccccc1CNC(=O)CN1C(=O)NC2(CCCc3ccccc32)C1=O (stereo unspecified)	none
COc1cccc(S(=O)(=O)N(C)C[C@@H]2Oc3cc(Br)ccc3S(=O)(=O)N([C@@H](C)CO)C[C@@H]2C)c1	DNMT1 block 83 (no result: Scp1 inh) | DNMT1 inh conf inactive | DNMT1 interf inactive
COC(=O)c1ccc(CSc2nc3scc(-c4cccs4)c3c(=O)[nH]2)o1	DNMT1 block 80 | DNMT1 inh conf inactive | DNMT1 interf inactive
ClC(Cl)(Cl)c1nc(N/N=C/c2ccncc2)c2ccccc2n1	DNMT1 block 55 | DNMT1 inh conf inactive | DNMT1 interf inactive
Cc1ccc(-n2nc3c(c2NC(=O)C(C)(C)C)CSC3)c(C)c1	none
CC1C(=O)N2CCCc3cc(NC(=O)c4ccccc4F)cc1c32 (stereo unspecified)	none
O=C(C1COc2ccccc2O1)N1CCCC1 (stereo unspecified)	none
Cc1cc2oc(=O)cc(CN(C)Cc3ccccc3Cl)c2cc1C	none
Cc1ccccc1NC(=S)N1CCN(c2ccccc2)CC1	none
Cc1cc(C)n(CCNC(=O)c2cc(COc3c(F)cccc3F)on2)n1	none
C[C@H](NC(=O)c1ncn2c1c(=O)[nH]c1ccccc12)c1ccccc1	none (no result: Scp1 inh)
OC(c1ccccc1)C(Nc1ccccn1)c1ccccc1 (stereo unspecified)	DNMT1 block 55.0 | DNMT1 inh conf inactive | DNMT1 interf inactive
Cc1cc(C)n2c(Nc3c(C)cccc3C)c(CC(C)C)nc2n1	none (no result: STEP block, Scp1 inh, DNMT1 block)
Cc1cccc(NC(=O)CSc2ccc(-c3ccco3)nn2)c1	none
CCc1ccc(N(CC(=O)NC(C)(C)C)C(=O)CCC(=O)Nc2ccccn2)cc1	DNMT1 block 60 | DNMT1 inh conf inactive | DNMT1 interf inactive
CS/C(=N\S(=O)(=O)c1cccs1)Nc1ccc(N2CCOCC2)cc1	DNMT1 block 83.0! | DNMT1 inh conf inactive | DNMT1 interf inactive
NNC(=O)c1[nH]c(-c2ccccc2)cc1-c1ccccc1	DNMT1 block 68.2 | DNMT1 inh conf inactive | DNMT1 interf inactive
CC1Cc2cc(/C=C3/SC(=S)NC3=O)ccc2O1 (stereo unspecified)	none
CCOc1ccc(N(CC(=O)Nc2ccc(C)cc2C)S(C)(=O)=O)cc1	DNMT1 block 71 | DNMT1 inh conf inactive | DNMT1 interf inactive
COc1cccc(CNC(=O)Cc2ccc(Br)cc2)c1	DNMT1 block 69.7 | DNMT1 inh conf inactive | DNMT1 interf inactive
COc1ccc(NC(=O)CSc2nnc(Cc3ccc(C)cc3)c(=O)n2N)cc1OC	none
O=C(O)CCN1C(=O)/C(=C\c2ccc(OCc3ccccc3)c(OCc3ccccc3)c2)SC1=S	DNMT1 block 98 | DNMT1 inh conf inactive | DNMT1 interf inactive
Cc1cccc(C)c1NC(=O)C1c2ccccc2OCC(=O)N1CCc1c[nH]c2ccccc12 (stereo unspecified)	none (no result: STEP block, Scp1 inh, DNMT1 block)
Cc1ccc(NC2=C/C(=N\S(=O)(=O)c3cccs3)c3ccccc3C2=O)c(C)c1	none
